Data reported in ChEMBL document CHEMBL1124015, “Methods for drug discovery: development of potent, selective, orally effective cholecystokinin antagonists” (J Med Chem, 1988).

Assays:
[1] = biological target: GABA-A receptor; anion channel; assay: Inhibition of [3H]flunitrazepam binding to GABA-A benzodiazepine receptor of guinea brain; set-up: species or system Cavia porcellus
[2] = biological target: T1, Cholecystokinin receptor type A (Rattus norvegicus, UniProt P30551); assay: Half-maximal inhibition of [125I]CCK-33 binding to cholecystokinin A receptor from rat pancreatic tissue
T1 sequence (P30551 whole entry): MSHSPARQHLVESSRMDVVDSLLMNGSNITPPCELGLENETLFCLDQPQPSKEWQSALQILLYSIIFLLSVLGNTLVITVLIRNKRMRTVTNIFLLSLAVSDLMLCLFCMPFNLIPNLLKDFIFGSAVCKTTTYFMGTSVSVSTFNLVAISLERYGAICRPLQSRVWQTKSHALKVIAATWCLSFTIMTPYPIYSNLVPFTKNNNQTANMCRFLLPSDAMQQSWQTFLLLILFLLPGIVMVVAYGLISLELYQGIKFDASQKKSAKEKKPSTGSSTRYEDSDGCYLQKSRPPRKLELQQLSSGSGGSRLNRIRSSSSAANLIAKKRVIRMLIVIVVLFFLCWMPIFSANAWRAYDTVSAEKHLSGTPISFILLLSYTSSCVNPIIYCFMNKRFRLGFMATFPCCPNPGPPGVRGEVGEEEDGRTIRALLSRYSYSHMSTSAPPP

Mus musculus = assay: Ability to antagonize CCK-8 inhibition of charcoal meal gastric emptying in mice, after oral administration; format: functional; details: Stomach
Method in brief: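 Mice dosed orally with test compound at one or more dose levels (N ≥ 10/dose) 1 h before CCK-8 (80 μg/kg, sc). CCK-8 given 5 min before a charcoal meal. Gastric emptying measured 5 min after the meal.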

[3] = biological target: T1, Cholecystokinin receptor type A; assay: Half-maximal inhibition of [125I]CCK-8 binding to cholecystokinin receptor from rat pancreatic tissue
[4] = Ratio of IC50 CCK (pancreas)/ IC50 BZD (brain); format: functional
[5] = biological target: GABA-A receptor; anion channel; assay: Inhibition of [3H]diazepam binding to GABA-A benzodiazepine receptor of rat brain
[6] = Ratio of IC50 CCK(pancreas)/ IC50BZD (brain); format: functional

SMILES | IC50 [2] [nM] | also measured
CN1C(=O)[C@@H](N)N=C(c2ccccc2)c2ccccc21 | – | IC50 [1]: > 100000 nM
O=C1Nc2ccccc2C(c2ccccc2F)=NC1NCc1cc2ccccc2[nH]1 (configuration not stated) | 87 | –
CN1C(=O)C(NC(=O)c2ccccc2Cl)N=C(c2ccccc2)c2ccccc21 (configuration not stated) | 3400 | –
O=C(NC1N=C(c2ccccc2)c2ccccc2NC1=O)c1cccc(Cl)c1 (configuration not stated) | 81 | –
CN1C(=O)C(NC(=O)c2cc3ccccc3n2C)N=C(c2ccccc2)c2ccccc21 (configuration not stated) | 1.4 | ED50 (Mus musculus): 1.9 mg/kg; IC50 [1]: > 100000 nM
CN1C(=O)[C@H](NC(=O)C2CCCCC2)N=C(c2ccccc2)c2ccccc21 | – | IC50 [3]: > 10000 nM
CSc1ccc(C(=O)NC2N=C(c3ccccc3)c3ccccc3NC2=O)cc1 (configuration not stated) | 220 | –
CN1C(=O)[C@@H](NC(=O)[C@H](N)Cc2ccccc2)N=C(c2ccccc2)c2ccccc21 | 1900 | –
O=C(NC1N=C(c2ccccc2)c2ccccc2NC1=O)c1ccc(F)cc1 (configuration not stated) | 480 | –
CN1C(=O)C(NC(=O)c2ccc(C(F)(F)F)cc2)N=C(c2ccccc2F)c2ccccc21 (configuration not stated) | 20 | –
O=C(NC1N=C(c2ccccc2)c2ccccc2NC1=O)c1ccc(C(F)(F)F)cc1 (configuration not stated) | 240 | –
CN1C(=O)C(N(C)C(=O)c2ccccc2Cl)N=C(c2ccccc2)c2ccccc21 (configuration not stated) | 58000 | –
O=C(/C=C/c1ccccc1)NC1N=C(c2ccccc2F)c2ccccc2NC1=O (configuration not stated) | 11 | –
Cc1ccc(C(=O)NC2N=C(c3ccccc3F)c3ccccc3NC2=O)cc1 (configuration not stated) | 21 | –
CCCCCc1ccc(C(=O)N[C@H]2N=C(c3ccccc3F)c3ccccc3N(C)C2=O)cc1 | 690 | –
CN1C(=O)C(NC(=O)c2ccc(Cl)cc2)N=C(c2ccccc2F)c2ccccc21 (configuration not stated) | 2.3 | ED50 (Mus musculus): 0.2 mg/kg
CN1C(=O)[C@@H](NC(=O)c2ccc(Br)cc2)N=C(c2ccccc2F)c2ccccc21 | 0.8 | –
CC(C)(C)OC(=O)N[C@H](Cc1ccccc1)C(=O)NC1N=C(c2ccccc2)c2ccccc2NC1=O (some centres not stated) | 2700 | –
CN(C(=O)c1cc2ccccc2[nH]1)C1N=C(c2ccccc2)c2ccccc2NC1=O (configuration not stated) | 13000 | –
O=C(NC1N=C(c2ccccc2)c2ccccc2NC1=O)c1cc2ccccc2[nH]1 (configuration not stated) | 4.7 | ED50 (Mus musculus): 0.4 mg/kg; Ratio [4]: <4.7e-05; IC50 [5]: > 100000 nM
CN1C(=O)C(NC(=O)c2cc3ccccc3[nH]2)N=C(c2ccccc2)c2ccccc21 (configuration not stated) | – | ED50 (Mus musculus): 0.08 mg/kg

SMILES | IC50 [2] [nM] | also measured
Cn1c(C(=O)NC2N=C(c3ccccc3F)c3ccccc3NC2=O)cc2ccccc21 (configuration not stated) | 4.7 | –
CN1C(=O)C(N)N=C(c2ccccc2F)c2ccccc21 (configuration not stated) | – | IC50 [3]: 57000 nM
CC(C)CCC(=O)N[C@H]1N=C(c2ccccc2)c2ccccc2N(C)C1=O | – | IC50 [3]: 780 nM
CN1C(=O)C(NC(=O)c2ccc(Cl)cc2)[N+]([O-])=C(c2ccccc2F)c2ccccc21 (configuration not stated) | 66 | –
NC1N=C(c2ccccc2F)c2ccccc2NC1=O (configuration not stated) | > 100000 | –
O=C(NC1N=C(c2ccccc2F)c2ccccc2NC1=O)c1ccc([N+](=O)[O-])cc1 (configuration not stated) | 110 | –
O=C(NC1N=C(c2ccccc2F)c2ccccc2NC1=O)c1cc2cc(O)ccc2[nH]1 (configuration not stated) | 71 | –
O=C(NC1N=C(c2ccccc2)c2ccccc2NC1=O)c1ccc(O)cc1 (configuration not stated) | 1800 | –
N#Cc1ccc(C(=O)NC2N=C(c3ccccc3)c3ccccc3NC2=O)cc1 (configuration not stated) | 730 | –
CN1C(=O)[C@H](NC(=O)c2cc3ccccc3[nH]2)N=C(c2ccccc2)c2ccccc21 | – | ED50 (Mus musculus): 0.4 mg/kg
O=C(NC1N=C(c2ccccc2F)c2ccccc2NC1=O)c1ccsc1 (configuration not stated) | 150 | –
CN1C(=O)[C@@H](NC(=O)c2ccc(Br)cc2)N=C(c2ccccc2)c2ccccc21 | 2.9 | ED50 (Mus musculus): 0.4 mg/kg; Ratio [6]: <1e-05; IC50 [1]: > 100000 nM
O=C(NC1N=C(c2ccccc2F)c2ccccc2NC1=O)c1cc2ccccc2[nH]1 (configuration not stated) | 2.1 | –
CCOC(=O)CN1C(=O)C(NC=O)N=C(c2ccccc2)c2ccccc21 (configuration not stated) | – | IC50 [3]: > 100000 nM
CN1C(=O)[C@@H](NC(=O)c2ccc(C(F)(F)F)cc2)N=C(c2ccccc2F)c2ccccc21 | 11 | –
CN1C(=O)CN=C(c2ccccc2F)c2ccccc21 [RO-054520] | 42000 | IC50 [5]: 24 nM; Ratio [6]: 1750
CCOC(=O)CN1C(=O)C(NC(=O)c2ccc(Cl)cc2)N=C(c2ccccc2F)c2ccccc21 (configuration not stated) | 110 | –
CN1C(=O)[C@H](NC(=O)c2ccc(Br)cc2)N=C(c2ccccc2)c2ccccc21 | – | Ratio [6]: 0.05; IC50 [1]: 15000 nM
NC1N=C(c2ccccc2)c2ccccc2NC1=O (configuration not stated) | > 100000 | –
CC1(C(=O)NC2N=C(c3ccccc3F)c3ccccc3NC2=O)C=Cc2ccccc21 (configuration not stated) | 22 | –
CN1C(=O)[C@@H](NC(=O)/C=C/c2ccccc2)N=C(c2ccccc2)c2ccccc21 | – | IC50 [3]: 0.3 nM

SMILES | IC50 [2] [nM] | also measured
CN1C(=O)CN=C(c2ccccc2)c2ccccc21 | 24600 | IC50 [5]: 65 nM; Ratio [6]: 378
CN1C(=O)C(NC(=O)c2ccc(Cl)cc2N)N=C(c2ccccc2)c2ccccc21 (configuration not stated) | – | IC50 [3]: 9 nM
N[C@H](Cc1ccccc1)C(=O)NC1N=C(c2ccccc2)c2ccccc2NC1=O (some centres not stated) | 3100 | –
COc1ccc2[nH]c(C(=O)NC3N=C(c4ccccc4F)c4ccccc4NC3=O)cc2c1 (configuration not stated) | 200 | –
CN1C(=O)[C@H](NC(=O)[C@H](N)Cc2ccccc2)N=C(c2ccccc2)c2ccccc21 | 100000 | –
O=C(NC1N=C(c2ccccc2)c2ccccc2NC1=O)c1ccccc1Cl (configuration not stated) | 7500 | –
O=C(NC1N=C(c2ccccc2)c2ccccc2NC1=O)c1cnccn1 (configuration not stated) | > 10000 | –
O=C1Nc2ccccc2C(c2ccccc2F)=NC1NC(=O)C(O)c1ccccc1 (configuration not stated) | 100000 | –
O=C(NC1N=C(c2ccccc2F)c2ccccc2NC1=O)c1cc2cc(Br)ccc2[nH]1 (configuration not stated) | 120 | –
O=C(NC1N=C(c2ccccc2F)c2ccccc2NC1=O)c1ccc(Cl)cc1 (configuration not stated) | 6 | ED50 (Mus musculus): 1.4 mg/kg
CN1C(=O)[C@H](N)N=C(c2ccccc2)c2ccccc21 | > 100000 | Ratio [6]: >11; IC50 [1]: 8500 nM
CN1C(=O)[C@@H](NC(=O)c2ccc(I)cc2)N=C(c2ccccc2F)c2ccccc21 | 0.8 | –
O=C(NC1N=C(c2ccccc2F)c2ccccc2NC1=O)c1cc2ccccc2o1 (configuration not stated) | 9 | –
O=C(NC1N=C(c2ccccc2F)c2ccccc2NC1=O)c1c(F)c(F)c(F)c(F)c1F (configuration not stated) | > 10000 | –
O=C(NC1N=C(c2ccccc2F)c2ccccc2NC1=O)c1ccc[nH]1 (configuration not stated) | 110 | –
O=C1CN=C(c2ccccc2Cl)c2cc([N+](=O)[O-])ccc2N1 [CLONAZEPAM] | > 100000 | Ratio [6]: >58000
O=C(NC1N=C(c2ccccc2)c2ccccc2NC1=O)c1ccc(Cl)c(Cl)c1 (configuration not stated) | 29 | –
CCCc1ccc(C(=O)NC2N=C(c3ccccc3)c3ccccc3NC2=O)cc1 (configuration not stated) | 3600 | –
CCOC(=O)CN1C(=O)C(NC(=O)c2ccccc2Cl)N=C(c2ccccc2F)c2ccccc21 (configuration not stated) | – | IC50 [3]: > 30000 nM
O=C(Cc1cccc2sccc12)NC1N=C(c2ccccc2F)c2ccccc2NC1=O (configuration not stated) | 1000 | –
CN1C(=O)[C@@H](NC(=O)c2cc3ccccc3[nH]2)N=C(c2ccccc2F)c2ccccc21 | 6 | –

SMILES | IC50 [2] [nM] | also measured
CN1C(=O)[C@@H](NC(=O)c2cc3ccccc3[nH]2)N=C(c2ccccc2)c2ccccc21 [DEVAZEPIDE] | – | ED50 (Mus musculus): 0.04 mg/kg
CN1C(=O)C(NC(=O)c2ccc(C(C)(C)C)cc2)N=C(c2ccccc2F)c2ccccc21 (configuration not stated) | 100 | –
CC(=O)NC1N=C(c2ccccc2F)c2ccccc2NC1=O (configuration not stated) | 40000 | –
O=C(NC1N=C(c2ccccc2)c2ccccc2NC1=O)c1ccc2ccccc2c1 (configuration not stated) | 20 | –
CN1C(=O)C(NC(=O)c2cccc(I)c2)N=C(c2ccccc2F)c2ccccc21 (configuration not stated) | 0.75 | –
O=C1Nc2ccccc2C(c2ccccc2)=NC1NCCc1c[nH]c2ccccc12 (configuration not stated) | 3000 | –
CN1C(=O)C(NC(=O)[C@H](Cc2ccccc2)NC(=O)OC(C)(C)C)N=C(c2ccccc2F)c2ccccc21 (some centres not stated) | – | IC50 [3]: 340 nM
CN1C(=O)C(NC(=O)[C@@H](Cc2ccccc2)NC(=O)OC(C)(C)C)N=C(c2ccccc2)c2ccccc21 (some centres not stated) | 700 | –
O=C(O)CN1C(=O)C(NC(=O)c2cc3ccccc3[nH]2)N=C(c2ccccc2F)c2ccccc21 (configuration not stated) | 1.5 | –
CCCCCc1ccc(C(=O)NC2N=C(c3ccccc3F)c3ccccc3N(C)C2=O)cc1 (configuration not stated) | 1100 | –
O=C(NC1N=C(c2ccccc2F)c2ccccc2N(C(=O)c2ccc(Cl)cc2)C1=O)c1ccc(Cl)cc1 (configuration not stated) | 18 | –
CN1C(=O)C(NC(=O)c2cc3ccccc3[nH]2)N=C(c2ccccc2F)c2ccccc21 (configuration not stated) | 1.4 | –
O=C(O)CN1C(=O)C(NC(=O)c2cc3ccccc3[nH]2)N=C(c2ccccc2)c2ccccc21 (configuration not stated) | 1.4 | ED50 (Mus musculus): 0.5 mg/kg
O=C(NC1N=C(c2ccccc2F)c2ccccc2NC1=O)c1cc2cc(Cl)ccc2[nH]1 (configuration not stated) | 71 | –
COc1ccc(C(=O)NC2N=C(c3ccccc3F)c3ccccc3NC2=O)cc1 (configuration not stated) | 96 | –
CN(C)c1ccc(C(=O)NC2N=C(c3ccccc3F)c3ccccc3NC2=O)cc1 (configuration not stated) | 270 | –
O=C(O)CN1C(=O)C(NC(=O)c2ccc(Cl)cc2)N=C(c2ccccc2F)c2ccccc21 (configuration not stated) | 32 | –
CC(C)(C)OC(=O)N[C@H](Cc1c[nH]c2ccccc12)C(=O)NC1N=C(c2ccccc2)c2ccccc2NC1=O (some centres not stated) | 6000 | –
O=C(NC1N=C(c2ccccc2)c2ccccc2NC1=O)c1ccc(Cl)cc1 (configuration not stated) | 41 | –
CCCCCc1ccc(C(=O)NC2N=C(c3ccccc3)c3ccccc3NC2=O)cc1 (configuration not stated) | 27000 | –
